Assay results gathered from unrelated publications.
Lines come from different studies, so protocols differ.

SMILES | target or system | assay | test system | conditions | quantity | value
CCN(CC)CCNc1ccc(C)c2sc3ccccc3c(=O)c12 | Zaire ebolavirus | viral replication, inhibitor | HeLa | – | IC50 | 3270 nM
Nc1ncnc2c([C@@H]3N[C@H](CO)[C@@H](O)[C@H]3O)c[nH]c12 | Dengue virus | viral replication | Vero 76, DENV2 | 3 µM | inhibition | 11%
CC1=C(O)C(=O)C=C2C1=CC=C1[C@@]2(C)CC[C@@]2(C)[C@@H]3C[C@](C)(C(=O)O)CC[C@]3(C)CC[C@]12C | Bel-7402 | cell growth or viability, MTT | – | 48 h | IC50 | 790 nM
CC[C@H](C)[C@H]1C(=O)N2CCC[C@H]2C(=O)O[C@H](C(C)(C)C)C[C@@H](C)C[C@H](O)[C@H](C)C2=N[C@@H](CCC(=O)N[C@@H](Cc3ccc(OC)cc3)C(=O)N(C)[C@@H](C)C(=O)N1C)CS2 | Dengue virus | viral replication | Huh7.5 | 24 h | IC50 | 3.3 nM
CCN(CC)CCCC(C)Nc1ccnc2cc(Cl)ccc12 (stereo not drawn) | Dengue virus | viral replication, inhibitor | BHK-21, DENV2 | 50 µM, 24 h, replicon | inhibition | 54.8%
CC1=C(O)C(=O)C=C2C1=CC=C1[C@@]2(C)CC[C@@]2(C)[C@@H]3C[C@](C)(C(=O)OCCCn4cc(C=O)c5ccccc54)CC[C@]3(C)CC[C@]12C | Bel-7402 | cell growth or viability, MTT | – | 48 h | IC50 | 770 nM
CCN(CC)Cc1cc(Nc2ccnc3cc(Cl)ccc23)ccc1O | Dengue virus | viral replication, inhibitor | BHK-21, DENV2 | 50 µM, 24 h, replicon | inhibition | 76.3%
CC(C)(N)CNC(=O)C[C@H]1CC[C@]2(CC1)OO[C@]1(O2)C2CC3CC(C2)CC1C3 | Zaire ebolavirus | viral replication, inhibitor | HeLa | – | IC50 | 4530 nM
CCN(CC)Cc1cc(Nc2ccnc3cc(Cl)ccc23)ccc1O | Zaire ebolavirus | viral replication, inhibitor | Huh-7 | 24 h | IC50 | 2130 nM
Cc1cccc(-n2ncc(Cl)c(Cl)c2=O)c1 | NCI-H23 | cell growth or viability, resazurin | – | 96 h | IC50 | 210 nM
Nc1ncn([C@@H]2O[C@H](CO)[C@@H](O)[C@H]2O)c(=O)n1 | Zaire ebolavirus | viral replication, inhibitor | Vero C1008 | 50 µM, 72 h | inhibition | 86%
c1ccc([C@@H]2C[C@H]2NC2CCNCC2)cc1 | MOLM-13 | cell growth or viability, resazurin | – | 96 h | EC50 | 0.91 nM
